# Measured values from ChEMBL document CHEMBL1221381, “Heterocyclic compounds and aromatic diglycosides from Bretschneidera sinensis” (J Nat Prod, 2010).
# Experiments:
# NCI-H446 [1] = assay: Cytotoxicity against human NCI-H446 cells after 72 hrs by MTT assay; type: functional, cell-based; conditions: NCI-H446, 72 h
# Summary of the method: (§1)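 Test samples (>95% pure) were dissolved in DMSO and diluted with PBS to a 1000 µg mL-1 solution. This was serially diluted in PBS to 100–3.125 µg mL-1 solutions. Human cells were seeded at (4-6) × 10^4 cells/mL, and 10 µL/well of sample was added 24 h after seeding. Plates were incubated 72 h at 37 °C in humidified 5% CO2. Viability was read by MTT at 570 nm. Doxorubicin served as positive control.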
# HL-60 [2] = assay: Cytotoxicity against human HL60 cells after 72 hrs by MTT assay; type: functional, cell-based; conditions: HL-60, 72 h; summary of the method: as §1
# [3] = Cytotoxicity against human PC3M cells after 72 hrs by MTT assay; type: functional, cell-based; conditions: PC-3M; summary of the method: as §1
# HCT-116 [4] = assay: Cytotoxicity against human HCT116 cells after 72 hrs by MTT assay; type: functional, cell-based; conditions: HCT-116, 72 h; summary of the method: as §1
# NCI-H446 [5] = assay: Cytotoxicity against human NCI-H446 cells at 100 ug/ml after 72 hrs by MTT assay; type: functional; conditions: NCI-H446, 72 h, read-out: GI; summary of the method: as §1
# HL-60 [6] = assay: Cytotoxicity against human HL60 cells at 100 ug/ml after 72 hrs by MTT assay; type: functional; conditions: HL-60, 72 h, read-out: GI; summary of the method: as §1
# [7] = Cytotoxicity against human PC3M cells at 100 ug/ml after 72 hrs by MTT assay; type: functional; conditions: PC-3M, read-out: GI; summary of the method: as §1
# HCT-116 [8] = assay: Cytotoxicity against human HCT116 cells at 100 ug/ml after 72 hrs by MTT assay; type: functional; conditions: HCT-116, 72 h, read-out: GI; summary of the method: as §1
Structure (SMILES),IC50 (NCI-H446 [1]),IC50 (HL-60 [2]),IC50 [3],IC50 (HCT-116 [4]),inhibition of growth at 100 µg/mL (NCI-H446 [5]),inhibition of growth at 100 µg/mL (HL-60 [6]),inhibition of growth at 100 µg/mL [7],inhibition of growth at 100 µg/mL (HCT-116 [8])
COc1cc2sc(=S)n(C)c(=O)c2cc1O [BRETSCHNEIDERAZINE A],79.2 µg/mL,> 100 µg/mL,> 100 µg/mL,> 100 µg/mL,53.9%,9.91%,29.4%,0%
COc1ccc2c(=O)n(C)c(=S)sc2c1OC [BRETSCHNEIDERAZINE B],60.2 µg/mL,> 100 µg/mL,> 100 µg/mL,> 100 µg/mL,41.3%,8.04%,0%,0%
O=Cc1ccc(O[C@@H]2O[C@H](CO[C@@H]3OC[C@](O)(CO)[C@H]3O)[C@@H](O)[C@H](O)[C@H]2O)c(O)c1 [BRETSCHNEIDEROSIDE B],> 100 µg/mL,> 100 µg/mL,> 100 µg/mL,> 100 µg/mL,38.4%,7.25%,0%,0%
COc1cccc2c1C(=O)c1c(O)c3c(c(O)c1C2=O)C[C@@](O)(C(=O)CO)C[C@@H]3O[C@H]1C[C@H](N)[C@H](O)[C@H](C)O1 [DOXORUBICIN],0.0248 µg/mL,0.457 µg/mL,< 0.001 µg/mL,0.286 µg/mL,91.2%,94.7%,96.4%,93.1%
COc1cc(C=O)ccc1O[C@@H]1O[C@H](CO[C@@H]2OC[C@](O)(CO)[C@H]2O)[C@@H](O)[C@H](O)[C@H]1O [BRETSCHNEIDEROSIDE A],> 100 µg/mL,> 100 µg/mL,> 100 µg/mL,> 100 µg/mL,29.7%,0.14%,0%,0%
COc1cc(CO[C@@H]2O[C@H](CO[C@@H]3OC[C@](O)(CO)[C@H]3O)[C@@H](O)[C@H](O)[C@H]2O)ccc1O [BRETSCHNEIDEROSIDE C],> 100 µg/mL,> 100 µg/mL,> 100 µg/mL,> 100 µg/mL,40.7%,5.68%,6.35%,9.3%
